For 12 compounds, Activity and inhibition in vivo results are on record in ChEMBL document CHEMBL1275301, “Antihypertensive activity of newer 1,4-dihydro-5-pyrimidine carboxamides: synthesis and pharmacological evaluation” (2010).

Assay [1] deals with Rattus norvegicus. The assay can be described thus: Antihypertensive activity against DOCA-salt induced hypertension in albino rat assessed as reduction in systolic blood pressure at 10 mg/kg, po up to 360 mins by tail-cuff method. It counts as functional, organism-based. On the set-up: dose 10 mg/kg. Particulars: Artery. The method, boiled down:
(§1)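 Rats given DOCA 20 mg/kg s.c. twice weekly in olive oil for 4 weeks, with 1% w/v NaCl as drinking water, reaching systolic 160–180 mm Hg. Rats were trained in restrainer and tail-cuff sessions. Compounds in 0.5% CMC were dosed at 10 mg/kg by oral feeding needle, with vehicle and nifedipine groups. BP was read before dosing and after, with the tail warmed at 37 °C for 2–5 min. Each compound was run three times in one week and readings averaged.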

Assay [2] has as its system Rattus norvegicus. The assay can be described thus: Antihypertensive activity against DOCA-salt induced hypertension in albino rat assessed as reduction in systolic blood pressure at 10 mg/kg, po after 240 mins by tail-cuff method. It counts as functional. Particulars: Artery, 4 h. In short, it runs like this:
as §1

For assay [3], the system named is Rattus norvegicus. Nature of the assay: Antihypertensive activity against DOCA-salt induced hypertension in albino rat assessed as reduction in systolic blood pressure at 10 mg/kg, po after 120 mins by tail-cuff method. It counts as functional. Particulars: Artery, 2 h. The method, boiled down:
as §1

Assay [4] has as its system Rattus norvegicus. Nature of the assay: Antihypertensive activity against DOCA-salt induced hypertension in albino rat assessed as reduction in systolic blood pressure at 10 mg/kg, po after 60 mins by tail-cuff method. It counts as functional. Particulars: Artery, 1 h. In short, it runs like this:
as §1

In assay [5] the test system is Rattus norvegicus. The assay can be described thus: Antihypertensive activity against DOCA-salt induced hypertension in albino rat assessed as reduction in systolic blood pressure at 10 mg/kg, po after 720 mins by tail-cuff method. It counts as functional. Particulars: Artery, 12 h. The method, boiled down:
as §1

The test system of assay [6] is Rattus norvegicus. Nature of the assay: Antihypertensive activity against DOCA-salt induced hypertension in albino rat assessed as reduction in systolic blood pressure at 10 mg/kg, po after 300 mins by tail-cuff method. Particulars: Artery, 5 h. It is filed as functional. The method, boiled down:
as §1

The test system of assay [7] is Rattus norvegicus. Nature of the assay: Antihypertensive activity against DOCA-salt induced hypertension in albino rat assessed as reduction in systolic blood pressure at 10 mg/kg, po after 180 mins by tail-cuff method. It counts as functional. Particulars: Artery, 3 h. The method, boiled down: as §1
The subject of assay [8] is Rattus norvegicus. The assay can be described thus: Antihypertensive activity against DOCA-salt induced hypertension in albino rat assessed as reduction in systolic blood pressure at 10 mg/kg, po after 15 mins by tail-cuff method. Particulars: Artery, 0.25 h. It is filed as functional. In short, it runs like this:
as §1

In assay [9] the test system is Rattus norvegicus. Nature of the assay: Antihypertensive activity against DOCA-salt induced hypertension in albino rat assessed as reduction in systolic blood pressure at 10 mg/kg, po after 30 mins by tail-cuff method. It counts as functional. Particulars: Artery, 0.5 h. In short, it runs like this:
as §1

Assay [10] has as its system Rattus norvegicus. Nature of the assay: Antihypertensive activity against DOCA-salt induced hypertension in albino rat assessed as reduction in systolic blood pressure at 10 mg/kg, po after 900 mins by tail-cuff method. It counts as functional. Particulars: Artery, 15 h. The method, boiled down: as §1
In assay [11] the test system is Rattus norvegicus. The assay can be described thus: Antihypertensive activity against DOCA-salt induced hypertension in albino rat assessed as reduction in systolic blood pressure at 10 mg/kg, po after 600 mins by tail-cuff method. It counts as functional. Particulars: Artery, 10 h. The method, boiled down: as §1
Assay [12] deals with Rattus norvegicus. The assay can be described thus: Antihypertensive activity against DOCA-salt induced hypertension in albino rat assessed as reduction in systolic blood pressure at 10 mg/kg, po after 360 mins by tail-cuff method. Particulars: Artery, 6 h. It is filed as functional. In short, it runs like this:
as §1

The source made the active and inactive calls. The rule behind the calls is not given here.

For the compound `CC1=C(C(=O)Nc2ccc([N+](=O)[O-])cc2)C(c2ccc(Br)cc2)N=C(SCc2cccc(Cl)c2)N1` (centres undefined), in the assay on Rattus norvegicus [1], the outcome was Active. The inhibition in vivo at 10 mg/kg in the assay with Rattus norvegicus [2] was found to be 11.8%; with Rattus norvegicus [3], 6.7%; with Rattus norvegicus [4], 4.1%; with Rattus norvegicus [5], 2.6%; in the assay on Rattus norvegicus [6], 9.2%; in the assay with Rattus norvegicus [7], 9.3%. Moreover, the inhibition in vivo at 10 mg/kg came to 2.1% in the assay with Rattus norvegicus [8]; 2.6% with Rattus norvegicus [9]; 2.6% in the assay with Rattus norvegicus [10]; 5.1% in the assay with Rattus norvegicus [11]; 7.2% in the assay with Rattus norvegicus [12].

Take `CC1=C(C(=O)Nc2ccc([N+](=O)[O-])cc2)C(c2cccc([N+](=O)[O-])c2)N=C(SCc2ccccc2)N1` (centres undefined): in the assay with Rattus norvegicus [1], the outcome was Active. The inhibition in vivo at 10 mg/kg in the assay on Rattus norvegicus [2] came out at 21%; with Rattus norvegicus [3], 10.3%; in the assay on Rattus norvegicus [4] it was 7.7%; in the assay with Rattus norvegicus [5], 17.5%; in the assay on Rattus norvegicus [6], 25.6%; in the assay with Rattus norvegicus [7], 16.5%. In addition, the inhibition in vivo at 10 mg/kg is 2.6% with Rattus norvegicus [8]; 4.1% in the assay with Rattus norvegicus [9]; 14.9% with Rattus norvegicus [10]; 27.2% with Rattus norvegicus [11]; 32.5% with Rattus norvegicus [12].

With `COc1ccc(C2N=C(SCc3ccccc3)NC(C)=C2C(=O)Nc2ccc(Br)cc2)cc1` (centres undefined), the result in the assay on Rattus norvegicus [1] was Active. The inhibition in vivo at 10 mg/kg was 13.3% in the assay with Rattus norvegicus [2]; 8.2% with Rattus norvegicus [3]; 5.6% with Rattus norvegicus [4]; 7.2% in the assay with Rattus norvegicus [5]; 16.4% with Rattus norvegicus [6]; 10.3% with Rattus norvegicus [7]. The inhibition in vivo at 10 mg/kg with Rattus norvegicus [8] is 1%; with Rattus norvegicus [9], 2.6%; with Rattus norvegicus [10], 5.6%; in the assay on Rattus norvegicus [11] it was 11.3%; in the assay on Rattus norvegicus [12], 18.6%.

With `COc1ccc(C2N=C(SCc3ccc(F)cc3)NC(C)=C2C(=O)Nc2ccc(F)cc2)cc1OC` (centres undefined), in the assay on Rattus norvegicus [1], the result was Active. In addition, the inhibition in vivo at 10 mg/kg in the assay on Rattus norvegicus [2] was 28.7%; with Rattus norvegicus [3], 15.5%; in the assay on Rattus norvegicus [4], 11.8%; in the assay with Rattus norvegicus [5] it was 17%; in the assay on Rattus norvegicus [6], 37.9%; with Rattus norvegicus [7], 22.2%. For the same compound, the inhibition in vivo at 10 mg/kg was determined as 3.6% in the assay with Rattus norvegicus [8]; 6.7% in the assay with Rattus norvegicus [9]; 15.4% with Rattus norvegicus [10]; 21% in the assay with Rattus norvegicus [11]; 37.1% in the assay on Rattus norvegicus [12].

Consider `CC1=C(C(=O)Nc2ccc([N+](=O)[O-])cc2)C(c2cccc([N+](=O)[O-])c2)N=C(SCc2ccc(F)cc2)N1` (centres undefined), for which the outcome in the assay with Rattus norvegicus [1] was Active. For the same compound, the inhibition in vivo at 10 mg/kg in the assay on Rattus norvegicus [2] was 22.6%; with Rattus norvegicus [3] it was 13.4%; in the assay with Rattus norvegicus [4], 7.2%; with Rattus norvegicus [5], 20.1%; with Rattus norvegicus [6], 27.2%; in the assay with Rattus norvegicus [7], 17.5%. In addition, the inhibition in vivo at 10 mg/kg in the assay on Rattus norvegicus [8] worked out at 2.6%; in the assay with Rattus norvegicus [9] it was 4.1%; in the assay with Rattus norvegicus [10], 15.4%; in the assay on Rattus norvegicus [11] it was 30.3%; in the assay with Rattus norvegicus [12], 36.1%.

Take `CC1=C(C(=O)Nc2ccc(F)cc2)C(c2ccc([N+](=O)[O-])cc2)N=C(SCc2ccc(Cl)cc2)N1` (centres undefined): the outcome in the assay with Rattus norvegicus [1] was Active. In addition, the inhibition in vivo at 10 mg/kg in the assay on Rattus norvegicus [2] is 33.3%; in the assay with Rattus norvegicus [3], 16%; with Rattus norvegicus [4], 11.8%; in the assay on Rattus norvegicus [5], 22.2%; in the assay with Rattus norvegicus [6] it was 37.9%; with Rattus norvegicus [7], 23.2%. In addition, the inhibition in vivo at 10 mg/kg in the assay on Rattus norvegicus [8] is 3.6%; in the assay with Rattus norvegicus [9] it was 6.7%; in the assay with Rattus norvegicus [10] it was 16.9%; in the assay on Rattus norvegicus [11], 28.2%; in the assay with Rattus norvegicus [12], 39.7%.

Turning to `CC1=C(C(=O)Nc2ccc(F)cc2)C(c2ccc([N+](=O)[O-])cc2)N=C(SCc2ccccc2)N1` (centres undefined), the outcome in the assay on Rattus norvegicus [1] was Active. Besides, the inhibition in vivo at 10 mg/kg with Rattus norvegicus [2] was 32.3%; with Rattus norvegicus [3], 18%; in the assay with Rattus norvegicus [4] it was 12.3%; with Rattus norvegicus [5], 27.3%; with Rattus norvegicus [6], 38.5%; in the assay with Rattus norvegicus [7], 23.7%. For the same compound, the inhibition in vivo at 10 mg/kg in the assay on Rattus norvegicus [8] is 3.1%; with Rattus norvegicus [9], 7.2%; with Rattus norvegicus [10], 21%; with Rattus norvegicus [11] it was 32.3%; in the assay with Rattus norvegicus [12] it was 38.7%.

Regarding `COc1ccc(C2N=C(SCc3cccc(Cl)c3)NC(C)=C2C(=O)Nc2ccc(F)cc2)cc1OC` (centres undefined), the outcome in the assay with Rattus norvegicus [1] was Active. Also, the inhibition in vivo at 10 mg/kg with Rattus norvegicus [2] stood at 14.9%; in the assay on Rattus norvegicus [3], 10.8%; with Rattus norvegicus [4], 8.2%; in the assay with Rattus norvegicus [5], 15.5%; in the assay with Rattus norvegicus [6], 16.4%; in the assay with Rattus norvegicus [7], 13.4%. The inhibition in vivo at 10 mg/kg in the assay on Rattus norvegicus [8] amounted to 2.1%; in the assay with Rattus norvegicus [9], 5.2%; in the assay with Rattus norvegicus [10], 13.3%; with Rattus norvegicus [11], 17.4%; with Rattus norvegicus [12], 20.1%.

As for `CC1=C(C(=O)Nc2ccc([N+](=O)[O-])cc2)C(c2cccc([N+](=O)[O-])c2)N=C(SCc2cccc(Cl)c2)N1` (centres undefined), the outcome with Rattus norvegicus [1] was Active. Besides, the inhibition in vivo at 10 mg/kg in the assay on Rattus norvegicus [2] came out at 17.9%; in the assay on Rattus norvegicus [3] it was 12.4%; with Rattus norvegicus [4] it was 8.2%; with Rattus norvegicus [5], 12.9%; with Rattus norvegicus [6], 21%; in the assay on Rattus norvegicus [7], 14.9%. The inhibition in vivo at 10 mg/kg in the assay on Rattus norvegicus [8] stood at 2.6%; with Rattus norvegicus [9], 4.1%; with Rattus norvegicus [10], 10.8%; in the assay on Rattus norvegicus [11] it was 19%; with Rattus norvegicus [12], 21.6%.

Consider `CC1=C(C(=O)Nc2ccc(Br)cc2)C(c2ccc(Cl)cc2Cl)N=C(SCc2ccccc2)N1` (centres undefined), for which the outcome in the assay with Rattus norvegicus [1] was Active. The inhibition in vivo at 10 mg/kg was 17.4% in the assay with Rattus norvegicus [2]; 10.3% in the assay on Rattus norvegicus [3]; 6.7% in the assay with Rattus norvegicus [4]; 11.3% in the assay with Rattus norvegicus [5]; 22.1% with Rattus norvegicus [6]; 13.4% in the assay on Rattus norvegicus [7]. The inhibition in vivo at 10 mg/kg was determined as 1.5% with Rattus norvegicus [8]; 3.6% with Rattus norvegicus [9]; 8.2% in the assay with Rattus norvegicus [10]; 17.4% with Rattus norvegicus [11]; 24.2% with Rattus norvegicus [12].

With `COc1ccc(C2N=C(SCc3ccc(Cl)cc3)NC(C)=C2C(=O)Nc2ccc(Br)cc2)cc1` (centres undefined), the outcome in the assay with Rattus norvegicus [1] was Active. Besides, the inhibition in vivo at 10 mg/kg worked out at 29.2% in the assay on Rattus norvegicus [2]; 16.5% in the assay on Rattus norvegicus [3]; 12.3% in the assay on Rattus norvegicus [4]; 23.7% in the assay with Rattus norvegicus [5]; 37.9% with Rattus norvegicus [6]; 22.7% with Rattus norvegicus [7]. Further, the inhibition in vivo at 10 mg/kg is 3.1% in the assay on Rattus norvegicus [8]; 7.2% in the assay with Rattus norvegicus [9]; 20% with Rattus norvegicus [10]; 30.3% in the assay with Rattus norvegicus [11]; 39.2% with Rattus norvegicus [12].

On to `CC1=C(C(=O)Nc2ccc(Br)cc2)C(c2ccc(Cl)cc2Cl)N=C(SCc2ccc(Cl)cc2)N1` (centres undefined), for which the result with Rattus norvegicus [1] was Active. The inhibition in vivo at 10 mg/kg was found to be 32.3% with Rattus norvegicus [2]; 17.5% in the assay on Rattus norvegicus [3]; 11.8% in the assay on Rattus norvegicus [4]; 25.8% with Rattus norvegicus [5]; 38.5% with Rattus norvegicus [6]; 23.2% in the assay on Rattus norvegicus [7]. In addition, the inhibition in vivo at 10 mg/kg in the assay with Rattus norvegicus [8] came out at 4.1%; in the assay with Rattus norvegicus [9] it was 6.7%; with Rattus norvegicus [10] it was 22.1%; in the assay with Rattus norvegicus [11] it was 30.3%; in the assay on Rattus norvegicus [12] it was 39.7%.

What is called inhibition in vivo is the percentage by which the read-out fell short of the control.
